Screening results (PubChem BioAssay)
The list is not random: actives were taken first. Their share in the collection is about 3%.
V-ATPase pHluor: yeast V-ATPase proton transport regulation by pHLuorin. S. cerevisiae, pHLuorin cytosolic pH fluorescence. response, % at 10 µM. hit rate 0.37% among 350,000. AID 504577; in the data active means response mostly above about 7.3%, no sharp cut-off; inactive means mostly below about 5.4%; further: actives read high
AI-2 QS modul: modulators of Vibrio harveyi AI-2 quorum sensing system; Vibrio harveyi JMH597 AI-2 luminescence/OD600 ratio, 9 h; hits give low values; strain lacks LuxN and CqsS sensors; 0 = neutral-control median; AID 2094; hit rate 0.4% among 300,000; activity change, % at 7.5 µM; in the data active means activity change below about -75%, passing the limit was not always enough; inconclusive means no clear call, values can overlap the other calls;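 further: luminescence divided by OD600 gain over 9 h not by final OD600 alone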
Yeast superoxide: yeast age-related superoxide inhibition as caloric restriction mimetic. S. cerevisiae aged cells, superoxide DHE fluorescence; hits give low values. superoxide response (% of plate mean), % at 10 µM. hit rate 0.18% among 330,000. AID 2690;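 active means superoxide response under a set limit, about three screen SD below normal, cut at about 65% in these data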;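 further: yeast aged for seven days with compound at 30 °C before DHE staining; 100% = average MFI of all compound-treated wells on the plate with controls excluded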
CendR NRP1 mod: modulators of CendR peptide binding to human neuropilin-1 | O14786 | FAM-RPARPAR peptide binding to NRP-1, fluorescence polarization | hit rate 0.85% among 360,000 | inhibition, % at 25 µM;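 active means inhibition or corrected inhibition above about 18%, plus a signal ratio from 0.5 to 1.5, limit read from the data, passing the limit was not always enough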
Target sequence (O14786 whole entry, looked up): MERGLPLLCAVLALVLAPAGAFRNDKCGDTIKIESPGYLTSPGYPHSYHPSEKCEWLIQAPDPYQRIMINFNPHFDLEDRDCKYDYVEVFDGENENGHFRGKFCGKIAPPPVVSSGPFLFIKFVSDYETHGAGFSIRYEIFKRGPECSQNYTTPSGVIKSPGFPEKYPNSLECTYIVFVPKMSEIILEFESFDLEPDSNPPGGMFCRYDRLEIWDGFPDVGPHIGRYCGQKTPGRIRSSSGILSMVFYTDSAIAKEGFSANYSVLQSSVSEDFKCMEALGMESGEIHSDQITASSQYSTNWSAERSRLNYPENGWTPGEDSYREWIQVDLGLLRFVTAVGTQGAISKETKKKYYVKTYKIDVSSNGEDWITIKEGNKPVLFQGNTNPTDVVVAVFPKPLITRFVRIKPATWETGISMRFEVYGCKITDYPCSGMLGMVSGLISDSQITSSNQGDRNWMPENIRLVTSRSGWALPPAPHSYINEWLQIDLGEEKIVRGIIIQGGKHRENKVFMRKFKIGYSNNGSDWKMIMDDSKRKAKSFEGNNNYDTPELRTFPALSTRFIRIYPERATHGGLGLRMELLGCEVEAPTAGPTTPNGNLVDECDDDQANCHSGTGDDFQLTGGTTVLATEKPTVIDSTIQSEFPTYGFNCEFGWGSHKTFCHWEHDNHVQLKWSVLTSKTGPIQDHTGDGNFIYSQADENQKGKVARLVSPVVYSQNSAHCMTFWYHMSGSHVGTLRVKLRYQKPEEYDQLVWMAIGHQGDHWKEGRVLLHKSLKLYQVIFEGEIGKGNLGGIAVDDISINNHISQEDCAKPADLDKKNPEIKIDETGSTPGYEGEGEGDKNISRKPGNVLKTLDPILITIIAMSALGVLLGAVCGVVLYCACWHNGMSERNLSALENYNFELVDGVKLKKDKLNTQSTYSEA
HIF act: HIF pathway transcriptional activation; U2OS HRE-luciferase reporter, luminescence; normalized: DMSO 0%, desferrioxamine 100%; activation, % at 7.5 µM (by protocol); hit rate 0.32% among 300,000; AID 1910;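 active means mean activation of at least 10% of the iron chelator positive control signal, with at least half of replicates also reaching 10%; inconclusive means mean and replicate majority disagree about reaching 10%; inactive means mean and most replicates under 10%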
T cruzi inh: blocks replication of Trypanosoma cruzi. AID 1885. T. cruzi beta-gal in NIH3T3, luminescence, 90 h. inhibition, % (no concentration beside the values). hit rate 1.4% among 300,000;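 active means mean inhibition across valid replicates above about 55%, limit read from the data; inconclusive means mean below that limit but half or more replicates reach it; inactive means mean below it, under half of replicates reach it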;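 further: signal also drops with host cell toxicity which is not excluded here; 0% = plate median of DMSO wells and 100% = zero luminescence signal; higher percent means less beta-gal luminescence so fewer parasites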
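compound dosing = single 50 nL compound addition per well in DMSO | material = NIH/3T3 host cells with β-galactosidase reporter T. cruzi | input = 5,000 host fibroblasts per well | timing = ≥90 h infection period, 3 h prior cell attachment | read-out basis = percent inhibition of parasite-derived β-gal signal | detection = GalScreen β-gal luminescence, detergent lysis, 60 min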
Numbers without * were called inactive; ? = inconclusive; nt = not tested or not shown.

SMILES	V-ATPase pHluor	AI-2 QS modul	Yeast superoxide	CendR NRP1 mod	HIF act	T cruzi inh
O=C(CNC(=O)c1ccccc1)N/N=C/c1ccc([N+](=O)[O-])s1	-1	-8	106	3	0	76*
Cc1c(Cl)cccc1NC(=S)N/N=C/c1ccccc1Cl	nt	-5	108	nt	41*	-32
O=C(Nc1cc(Sc2ccccn2)cc([N+](=O)[O-])c1)c1cccc(F)c1	-2	45	108	-24	1	30
CC(=O)c1cccc(NC(=O)C2Cc3c(-c4ccco4)ccnc3O2)c1 (centres undefined)	nt	nt	nt	-10	nt	nt
O=C(Nn1cnnc1)c1ccc(Br)s1	2	26	99	-5	-1	-13
F[B-](F)(F)COCc1ccccc1Br	-2	nt	nt	-5	nt	nt
COc1ccc(-c2c[n+]3c4n2CCCCC4=C(c2ccccc2)C3)cc1	-1	33	119	-22	1	62*
O=C(/C=C/c1ccccc1)NC(=S)NNC(=O)c1cccnc1	7	-111*	100	-11	0	-8
O=C(O)c1nn(-c2ccc(Cl)cc2)ccc1=O	1	37	89	19*	-2	-2
CCC(c1nnc(SCC(=O)Nc2ccc(N3CCOCC3)cc2)n1Cc1ccccc1)N(C)C (centres undefined)	-2	-2	96	27*	-28	-2
CCn1c(Cl)c(C=O)s/c1=N\S(=O)(=O)c1ccccc1	-1	25	98	-12	-4	55*
COc1cc2c(cc1OC)CN(C(=O)CNS(=O)(=O)c1ccc(C)c(C)c1)CC2	2	33	92	-3	0	-5
Cc1ccc(NC(=O)c2ccc([N+](=O)[O-])cc2)cc1S(=O)(=O)N(C)C	3	19	99	0	1	41
CC1CCC(C(C)C)C(OC(=O)COC(=O)c2ccc(=O)[nH]c2)C1 (centres undefined)	2	20	110	-10	-44	-1
Cc1ccc(S(=O)(=O)Nc2cccc(C(=O)N3CCOCC3)c2)cc1	-2	13	100	23*	-14	-25
OC(COc1ccc(OCC(O)CN2CCN(Cc3ccccc3)CC2)cc1)CN1CCN(Cc2ccccc2)CC1 (centres undefined)	0	5	102	5	0	65*
O=Cc1c(N2CCCCCC2)nc2ccccn2c1=O	-6	18	84	-19	0	-12
Cc1ccc(C(=O)NCCCc2ccccc2)c(C)c1	0	-28	102	22*	2	4
O=C(NCc1ccccc1)C(=O)NCC1OCCN1S(=O)(=O)c1ccc([N+](=O)[O-])cc1 (centres undefined)	2	9	82	20	0	60*
Cc1oc2c(c1C(=O)c1ccccc1)C(=O)C(=O)c1ccccc1-2	0	62	105	3	-4	19
COC(=O)CCCC1=CC2=C(c3ccccc3)C(=O)C(C)(OC(=O)C3CCCC3)C(=O)C2=CN1CC(C)C (centres undefined)	2	4	102	28*	0	-1
CN(C)S(=O)(=O)N1CCN(CC(O)COc2ccc3cc(Br)ccc3c2)CC1 (centres undefined)	-1	30	107	15	0	18
O=C(N/N=C/c1c(O)ccc2ccccc12)c1ccc(Br)o1	3	12	91	-82	59*	41
CC(=O)N1CCC(O)(c2ccc3c(c2)OCO3)CC1	0	11	107	22*	0	-7
O=C(CNc1cc(S(=O)(=O)N2CCOCC2)ccc1N1CCOCC1)Nc1cccc(C(F)(F)F)c1	-1	nt	99	-3	nt	nt
SMILES	V-ATPase pHluor	AI-2 QS modul	Yeast superoxide	CendR NRP1 mod	HIF act	T cruzi inh
Oc1c(C(c2cccs2)N2CCC3(CC2)OCCO3)sc2ncnn12 (centres undefined)	2	-2	88	3	0	-6
O=C(N[C@H]1C/C=C\C[C@@H](CC(=O)N(CCO)Cc2ccccc2)C(=O)N[C@H](Cc2c[nH]c3ccccc23)COC1=O)OCC1c2ccccc2-c2ccccc21	0	nt	106	9	nt	nt
CCc1ccc(CNC(=O)CCn2nc(C)c3c(C)n(-c4ccccc4)nc3c2=O)cc1	-2	9	79	9	-1	2
C=C(C)Cn1c2ccc(NC(=O)NCCc3cccs3)cc2c(=O)n1C	nt	nt	nt	0	nt	nt
Cc1ccc(Nc2ncccc2C(=O)O)cc1C	0	-79*	102	-4	2	9
COC(=O)[C@H](CCSC)NC(=O)c1cccnc1SC	-3	1	101	14	633*	12
Cc1ccccc1C(=O)c1cccn1CC(=O)NCc1ccccc1Cl	-6	11	104	4	2	-9
O=C(CSc1nnc(CN2CCOCC2)n1-c1ccc(Cl)cc1)Nc1cc(Cl)ccc1O	4	36	106	21*	nt	nt
CCC(C)NCCOCCOc1ccc(Cl)cc1Br (centres undefined)	0	13	76	-4	1	72*
CC1(C)CN2C(=O)c3ccccc3C2(C)S1 (centres undefined)	-1	21	90	10	0	-23
O=[N+]([O-])c1cc2c(cc1[N+](=O)[O-])OCCOCCOCCOCCO2	2	30	97	-8	-1	-20
CS(=O)(=O)Nc1ccc(C(=O)Nc2ccccc2-c2ccccc2)cc1	1	8	95	27*	-2	-11
CN1CCc2nc(SCC(=O)Nc3cccc(F)c3)c(C#N)c(-c3cccs3)c2C1	4	17	118	71	0	55*
COc1ccc2c(c1)C1NC(=S)NC(C)(O2)C1C(=O)Nc1ccc(Cl)cc1 (centres undefined)	1	19	108	6	0	23
O=C(O)/C=C/c1cn(-c2ccccc2)nc1-c1cc2ccccc2oc1=O	-3	27	61*	-7	1	8
Cn1ncc(S(=O)(=O)Cc2ccccc2)c(Cl)c1=O	19*	61	97	3	0	-10
CCCc1c(C(=O)Nc2ccc(F)cc2C)cnn1-c1ccccc1	1	-9	87	2	0	-6
C=CCN=C(NC#N)SC	-5	-1	43*	-7	2	-7
Cc1cc(NC(=O)CSc2nc3cc(Cl)ccc3o2)no1	1	31	91	2	0	-20
Cc1ccc(C(=O)NCCCc2ccccc2)c(Cl)c1	-5	-11	90	-6	3	5
COc1ccc(C(=O)/C=C/C(=O)N(CC(=O)NC2CCCCC2)Cc2ccc(F)cc2)c(O)c1	-1	4	nt	-2	-8	59*
O=C(CSc1nc2ccccc2c(=O)n1-c1ccc(F)cc1F)Nc1ccc2c(c1)CCC2	0	14	97	22*	0	42
Cc1c2cc[n+](CCN3CCCCC3)cc2c(C)c2c1[nH]c1ccc(O)cc12	-1	nt	nt	34*	nt	nt
